The source made the active and inactive calls. The calls are words filed in the database; no cut-off is given here.
How the values were obtained:
Rattus norvegicus [1] = test: Reduction in motor activity in rats following p.o. administration.; format: functional
How it was run: (§1)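 Rats in groups of five given graded oral doses. Locomotor activity counted per rat over 5 min at the time of peak effect, which was set earlier with a selected dose. MDD50 is the dose giving 50% reduction versus controls, taken from linear regression.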

Mus musculus [2] = test: Compound was tested for the neuroleptic activity as measured by it's antagonism of d-amphetamine induced lethality in grouped mice(GAL) when administered perorally; 2.5-3.9; format: functional; conditions: po
Mus musculus [3] = test: Inhibition of tetrabenazine induced depression in mice was following p.o. administration; Inactive.; format: functional, organism-based
Mus musculus [4] = test: Compound was tested for the neuroleptic activity as measured by it's antagonism of d-amphetamine induced lethality in grouped mice(GAL) when administered perorally; Inactive; format: functional, organism-based
Mus musculus [5] = test: Compound was tested for the neuroleptic activity as measured by it's antagonism of d-amphetamine induced lethality in grouped mice(GAL) when administered perorally; format: functional; conditions: po
Mus musculus [6] = test: Compound was tested for the neuroleptic activity as measured by it''s antagonism of d-amphetamine induced lethality in grouped mice(GAL) when administered perorally; Inactive at 20 mg/kg; format: functional, organism-based; design: dose 20 mg/kg
Mus musculus [7] = test: Minimum effective dose causing antagonism of tetrabenazine induced depression in mice was determined when administered perorally; format: functional; conditions: po, read-out: MED
Mus musculus [8] = test: Compound was tested for the neuroleptic activity as measured by it's antagonism of d-amphetamine induced lethality in grouped mice(GAL) when administered perorally; 0.09-0.24; format: functional; conditions: po
Mus musculus [9] = test: Compound was tested for the neuroleptic activity as measured by it's antagonism of d-amphetamine induced lethality in grouped mice(GAL) when administered perorally; 2.4-5.6; format: functional; conditions: po
Mus musculus [10] = test: Minimum effective dose causing antagonism of tetrabenazine induced depression in mice was determined when administered perorally; Inactive; format: functional, organism-based
Mus musculus [11] = test: Compound was tested for the neuroleptic activity as measured by it's antagonism of d-amphetamine induced lethality in grouped mice(GAL) when administered perorally; 0.1-0.6; format: functional; conditions: po
Mus musculus [12] = test: Minimum effective dose causing antagonism of tetrabenazine induced depression in mice was determined when administered perorally; Inactive at 25 mg/kg; format: functional, organism-based; design: dose 25 mg/kg
Mus musculus [13] = test: Compound was tested for the neuroleptic activity as measured by it's antagonism of d-amphetamine induced lethality in grouped mice(GAL) when administered perorally; 0.4-3.1; format: functional; conditions: po
Mus musculus [14] = test: Compound was tested for the neuroleptic activity as measured by it's antagonism of d-amphetamine induced lethality in grouped mice(GAL) when administered perorally; 9-33; format: functional; conditions: po
Mus musculus [15] = test: Compound was tested for the neuroleptic activity as measured by it's antagonism of d-amphetamine induced lethality in grouped mice(GAL) when administered perorally; 3.2-5.5; format: functional; conditions: po
Mus musculus [16] = test: Compound was tested for the neuroleptic activity as measured by it's antagonism of d-amphetamine induced lethality in grouped mice(GAL) when administered perorally; 1.1-1.9; format: functional; conditions: po
Mus musculus [17] = test: Compound was tested for the neuroleptic activity as measured by it's antagonism of d-amphetamine induced lethality in grouped mice(GAL) when administered perorally; 1-15; format: functional; conditions: po
Mus musculus [18] = test: Compound was tested for the neuroleptic activity as measured by it's antagonism of d-amphetamine induced lethality in grouped mice(GAL) when administered perorally; 1.1-2.5; format: functional; conditions: po
Mus musculus [19] = test: Minimum effective dose causing antagonism of tetrabenazine induced depression in mice was determined when administered perorally; Inactive at 20 mg/kg; format: functional, organism-based; design: dose 20 mg/kg
Mus musculus [20] = test: Compound was tested for the neuroleptic activity as measured by it's antagonism of d-amphetamine induced lethality in grouped mice(GAL) when administered perorally; 1.6-3.8; format: functional; conditions: po
Mus musculus [21] = test: Compound was tested for the neuroleptic activity as measured by it's antagonism of d-amphetamine induced lethality in grouped mice(GAL) when administered perorally; 1.4-3.1; format: functional; conditions: po
Mus musculus [22] = test: Compound was tested for the neuroleptic activity as measured by it's antagonism of d-amphetamine induced lethality in grouped mice(GAL) when administered perorally; 5.1-9; format: functional; conditions: po
Rattus norvegicus [23] = test: Dose causing 50% reduction of motor activity in rats was measured when administered perorally; Inactive at 50 mg/kg; format: functional, organism-based; design: dose 50 mg/kg; how it was run: as §1
Mus musculus [24] = test: Compound was tested for the neuroleptic activity as measured by it's antagonism of d-amphetamine induced lethality in grouped mice(GAL) when administered perorally; Inactive at 20 mg/kg; format: functional, organism-based; design: dose 20 mg/kg

CN1CCN(C2=Nc3cc(Br)ccc3Oc3cscc32)CC1 was tested, and the MDD50 (Rattus norvegicus [1]) was 16.4 mg/kg, the ED50 (Mus musculus [2]) was 3.1 mg/kg and the MED (Mus musculus [3]) was “inactive”.
For Cc1ccc2c(c1)Oc1cscc1C(N1CCN(CCO)CC1)=N2, the MDD50 (Rattus norvegicus [1]) was 37 mg/kg and the MED (Mus musculus [3]) was “inactive”.
With COc1ccc2c(c1)N=C(N1CCN(C)CC1)c1cscc1O2 the ED50 (Mus musculus [4]) was “inactive”.
In the case of CN1CCN(C2=Nc3cscc3Nc3ccc(Cl)cc32)CC1, the ED50 (Mus musculus [5]) was at most 5 mg/kg and the MED (Mus musculus [3]) was “inactive”.
For CN1CCN(C2=Nc3cscc3N(C)c3ccc(Cl)cc32)CC1, the MDD50 (Rattus norvegicus [1]) was 4.1 mg/kg, the ED50 (Mus musculus [6]) was “inactive” and the minimal effective dose (Mus musculus [7]) was 1.56 mg/kg.
In the case of OCCN1CCN(C2=Nc3cc(Br)ccc3Oc3cscc32)CC1, the ED50 (Mus musculus [5]) was under 2.5 mg/kg and the MED (Mus musculus [3]) was “inactive”.
For CN1CCN(C2=Nc3ccccc3Oc3ccc(Cl)cc32)CC1 [LOXAPINE], the MDD50 (Rattus norvegicus [1]) was 0.6 mg/kg, the ED50 (Mus musculus [8]) was 0.14 mg/kg and the MED (Mus musculus [3]) was “inactive”.
Cc1ccc2c(c1)N=C(N1CCN(C)CC1)c1cscc1O2 was tested, and the MDD50 (Rattus norvegicus [1]) was 5.96 mg/kg, the ED50 (Mus musculus [9]) was 3.6 mg/kg and the MED (Mus musculus [10]) was “inactive”.
For COc1ccc2c(c1)N=C(N1CCN(CCO)CC1)c1cscc1O2, the ED50 (Mus musculus [4]) was “inactive” and the MED (Mus musculus [3]) was “inactive”.
CN1CCN(C2=Nc3ccccc3Sc3cscc32)CC1 was tested, and the ED50 (Mus musculus [11]) was 0.2 mg/kg, the MDD50 (Rattus norvegicus [1]) was under 10 mg/kg and the MED (Mus musculus [12]) was “inactive”.
For COc1ccc2c(c1)Oc1cscc1C(N1CCN(C)CC1)=N2, the ED50 (Mus musculus [4]) was “inactive” and the MED (Mus musculus [3]) was “inactive”.
Work on CN1CCN(C2=Nc3cscc3N(C)c3ccccc32)CC1 yielded an MDD50 (Rattus norvegicus [1]) of 51 mg/kg, an ED50 (Mus musculus [5]) of 6.5 mg/kg and a minimal effective dose (Mus musculus [7]) of 7.6 mg/kg.
With Cc1cc2c(cc1C)Sc1cscc1C(N1CCN(C)CC1)=N2 the ED50 (Mus musculus [4]) was “inactive” and the MED (Mus musculus [3]) was “inactive”.
For Cc1cccc2c1N=C(N1CCN(C)CC1)c1cscc1O2, the MDD50 (Rattus norvegicus [1]) was over 50 mg/kg, the ED50 (Mus musculus [13]) was 1.2 mg/kg and the MED (Mus musculus [3]) was “inactive”.
For CN1CCN(C2=Nc3cscc3Nc3ccc(F)cc32)CC1, the ED50 (Mus musculus [14]) was 17.5 mg/kg and the MED (Mus musculus [3]) was “inactive”.
CN(C)CCCN1c2ccccc2CCc2ccccc21 [IMIPRAMINE] was tested, and the MDD50 (Rattus norvegicus [1]) was over 20 mg/kg, the ED50 (Mus musculus [5]) was over 50 mg/kg and the minimal effective dose (Mus musculus [7]) was 5 mg/kg.
OCCN1CCN(C2=Nc3ccccc3Oc3cscc32)CC1 was tested, and the MDD50 (Rattus norvegicus [1]) was 5.4 mg/kg, the ED50 (Mus musculus [5]) was under 10 mg/kg and the MED (Mus musculus [3]) was “inactive”.
For Cc1ccc2c(c1)N=C(N1CCN(CCO)CC1)c1cscc1O2, the MDD50 (Rattus norvegicus [1]) was 27.2 mg/kg and the ED50 (Mus musculus [6]) was “inactive”.
In the case of CN1CCN(C2=Nc3cc(Cl)ccc3Nc3ccccc32)CC1 [CLOZAPINE], the MDD50 (Rattus norvegicus [1]) was 21 mg/kg, the ED50 (Mus musculus [15]) was 4.2 mg/kg and the MED (Mus musculus [3]) was “inactive”.
CCN1CCN(C2=Nc3ccccc3Oc3cscc32)CC1 was tested, and the MDD50 (Rattus norvegicus [1]) was 1.66 mg/kg, the ED50 (Mus musculus [16]) was 1.4 mg/kg and the MED (Mus musculus [3]) was “inactive”.
In the case of CN1CCN(C2=Nc3cc(Cl)ccc3Sc3cscc32)CC1, the ED50 (Mus musculus [4]) was “inactive” and the MED (Mus musculus [3]) was “inactive”.
Cc1ccc2c(c1)Oc1cscc1C(N1CCN(C)CC1)=N2 was tested, and the ED50 (Mus musculus [6]) was “inactive” and the MED (Mus musculus [10]) was “inactive”.
With CCN1CCN(C2=Nc3cc(C)ccc3Oc3cscc32)CC1 the MDD50 (Rattus norvegicus [1]) was under 50 mg/kg, the ED50 (Mus musculus [17]) was 3.9 mg/kg and the MED (Mus musculus [10]) was “inactive”.
CN1CCN(C2=Nc3cc(Cl)ccc3Oc3cscc32)CC1 was tested, and the MDD50 (Rattus norvegicus [1]) was 9.6 mg/kg, the ED50 (Mus musculus [18]) was 1.6 mg/kg and the MED (Mus musculus [3]) was “inactive”.
For CN1CCN(C2=Nc3ccccc3Oc3cscc32)CC1, the MDD50 (Rattus norvegicus [1]) was 1.3 mg/kg, the ED50 (Mus musculus [5]) was 1.4 mg/kg and the MED (Mus musculus [12]) was “inactive”.
In the case of CN1CCN(C2=Nc3cscc3Nc3ccccc32)CC1, the MDD50 (Rattus norvegicus [1]) was 15 mg/kg, the MED (Mus musculus [19]) was “inactive” and the ED50 (Mus musculus [5]) was 3.2 mg/kg.
CN1CCN(C2=Nc3ccccc3Oc3c2csc3Cl)CC1 showed an MDD50 (Rattus norvegicus [1]) of under 50 mg/kg, an ED50 (Mus musculus [20]) of 2.4 mg/kg and a minimal effective dose (Mus musculus [7]) of 12.5 mg/kg.
OCCN1CCN(C2=Nc3ccccc3Sc3cscc32)CC1 was tested, and the MDD50 (Rattus norvegicus [1]) was under 10 mg/kg, the ED50 (Mus musculus [5]) was 0.2 mg/kg and the MED (Mus musculus [3]) was “inactive”.
For Cc1cccc2c1N=C(N1CCN(CCO)CC1)c1cscc1O2, the ED50 (Mus musculus [6]) was “inactive”.
With OCCN1CCN(C2=Nc3cc(Cl)ccc3Oc3cscc32)CC1 the MDD50 (Rattus norvegicus [1]) was 19.2 mg/kg, the ED50 (Mus musculus [21]) was 2 mg/kg and the MED (Mus musculus [3]) was “inactive”.
For CCN1CCN(C2=Nc3cc(Cl)ccc3Oc3cscc32)CC1, the MDD50 (Rattus norvegicus [1]) was under 50 mg/kg, the ED50 (Mus musculus [22]) was 6.8 mg/kg and the MED (Mus musculus [3]) was “inactive”.
In the case of CN1CCN(C2=Nc3cscc3N(C)c3ccc(F)cc32)CC1, the ED50 (Mus musculus [4]) was “inactive” and the minimal effective dose (Mus musculus [7]) was 6.25 mg/kg.
In the case of OCCN1CCN(C2=Nc3ccccc3Oc3c2csc3Cl)CC1, the ED50 (Mus musculus [5]) was under 10 mg/kg, the MED (Mus musculus [3]) was “inactive” and the MDD50 (Rattus norvegicus [23]) was “inactive”.
For CN1CCN(C2=Nc3ccccc3Sc3c2csc3Cl)CC1, the ED50 (Mus musculus [24]) was “inactive” and the minimal effective dose (Mus musculus [7]) was 1.6 mg/kg.
